Measurements reported in ChEMBL document CHEMBL4689842, “EUbOPEN Chemogenomics Library wave 1” (2021).

Test system: Fibroblast
Assay: Multiplex assay against human fibroblast
Type: toxicity, cell-based
In short: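 Tubulin, mitochondrial-mass and membrane-permeability phenotypes are per cents of healthy-nucleus cells. Cells were gated by CellPathfinder machine learning into Hoechst high-intensity objects or normal cells, normal cells into healthy, pyknosed or fragmented nuclei, and pyknosed cells into mitotic or apoptotic. Before that, live cells stained at seeding with Hoechst33342, BioTracker Green Microtubule Cytoskeleton Dye, MitoTracker Red and Annexin V Alexa Fluor 680 were imaged on a CQ1 microscope at 37°C and 5% CO2 after compound addition.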

[1] = 12 h, 1 µM, compound concentration 1 uM, replicate 1
[2] = 12 h, 1 µM, compound concentration 1 uM, replicate 2
[3] = 12 h, 10 µM, compound concentration 10 uM, replicate 1
[4] = 12 h, 10 µM, compound concentration 10 uM, replicate 2
[5] = 24 h, 1 µM, compound concentration 1 uM, replicate 1
[6] = 24 h, 1 µM, compound concentration 1 uM, replicate 2
[7] = 24 h, 10 µM, compound concentration 10 uM, replicate 1
[8] = 24 h, 10 µM, compound concentration 10 uM, replicate 2
[9] = 48 h, 1 µM, compound concentration 1 uM, replicate 1
[10] = 48 h, 1 µM, compound concentration 1 uM, replicate 2
[11] = 48 h, 10 µM, compound concentration 10 uM, replicate 1
[12] = 48 h, 10 µM, compound concentration 10 uM, replicate 2

Compound: COc1ccc(-c2ccc3ncc4c(c3c2)n(-c2ccc(N3CCNCC3)c(C(F)(F)F)c2)c(=O)n4C)cn1.O=C(O)/C=C\C(=O)O [BGT-226]
- Population Apoptotic (%) [1]: 67%
- Population Fragmented Nuclei (%) [1]: 34%
- Population Healthy Nuclei (%) [1]: 14%
- Population Hoechst High Intensity Objects (%) [1]: 14%
- Population Membrane Permeable-Phenotype (%) [1]: 26%
- Population Mitochondria Different-Phenotype (%) [1]: 33%
- Population Mitotic Cells (%) [1]: 32%
- Population Normal (%) [1]: 85%
- Population Pyknosed Nuclei (%) [1]: 50%
- Population Tubulin-Different-Phenotype (%) [1]: 93%
- Total Cell Count [1]: 122
- Population Apoptotic (%) [2]: 81%
- Population Fragmented Nuclei (%) [2]: 24%
- Population Healthy Nuclei (%) [2]: 45%
- Population Hoechst High Intensity Objects (%) [2]: 17%
- Population Membrane Permeable-Phenotype (%) [2]: 70%
- Population Mitochondria Different-Phenotype (%) [2]: 94%
- Population Mitotic Cells (%) [2]: 18%
- Population Normal (%) [2]: 82%
- Population Pyknosed Nuclei (%) [2]: 29%
- Population Tubulin-Different-Phenotype (%) [2]: 94%
- Total Cell Count [2]: 45
- Population Apoptotic (%) [3]: 62%
- Population Fragmented Nuclei (%) [3]: 27%
- Population Healthy Nuclei (%) [3]: 2%
- Population Hoechst High Intensity Objects (%) [3]: 14%
- Population Membrane Permeable-Phenotype (%) [3]: 50%
- Population Mitochondria Different-Phenotype (%) [3]: 0%
- Population Mitotic Cells (%) [3]: 37%
- Population Normal (%) [3]: 85%
- Population Pyknosed Nuclei (%) [3]: 69%
- Population Tubulin-Different-Phenotype (%) [3]: 0%
- Total Cell Count [3]: 89
- Population Apoptotic (%) [4]: 100%
- Population Fragmented Nuclei (%) [4]: 70%
- Population Healthy Nuclei (%) [4]: 9%
- Population Hoechst High Intensity Objects (%) [4]: 62%
- Population Membrane Permeable-Phenotype (%) [4]: 24%
- Population Mitochondria Different-Phenotype (%) [4]: 32%
- Population Mitotic Cells (%) [4]: 0%
- Population Normal (%) [4]: 37%
- Population Pyknosed Nuclei (%) [4]: 19%
- Population Tubulin-Different-Phenotype (%) [4]: 24%
- Total Cell Count [4]: 675
- Population Apoptotic (%) [5]: 69%
- Population Fragmented Nuclei (%) [5]: 45%
- Population Healthy Nuclei (%) [5]: 12%
- Population Hoechst High Intensity Objects (%) [5]: 18%
- Population Membrane Permeable-Phenotype (%) [5]: 58%
- Population Mitochondria Different-Phenotype (%) [5]: 16%
- Population Mitotic Cells (%) [5]: 30%
- Population Normal (%) [5]: 81%
- Population Pyknosed Nuclei (%) [5]: 41%
- Population Tubulin-Different-Phenotype (%) [5]: 50%
- Total Cell Count [5]: 115
- Population Apoptotic (%) [6]: 83%
- Population Fragmented Nuclei (%) [6]: 20%
- Population Healthy Nuclei (%) [6]: 40%
- Population Hoechst High Intensity Objects (%) [6]: 30%
- Population Membrane Permeable-Phenotype (%) [6]: 66%
- Population Mitochondria Different-Phenotype (%) [6]: 91%
- Population Mitotic Cells (%) [6]: 16%
- Population Normal (%) [6]: 69%
- Population Pyknosed Nuclei (%) [6]: 40%
- Population Tubulin-Different-Phenotype (%) [6]: 91%
- Total Cell Count [6]: 43
- Population Apoptotic (%) [7]: 58%
- Population Fragmented Nuclei (%) [7]: 23%
- Population Healthy Nuclei (%) [7]: 32%
- Population Hoechst High Intensity Objects (%) [7]: 26%
- Population Membrane Permeable-Phenotype (%) [7]: 38%
- Population Mitochondria Different-Phenotype (%) [7]: 0%
- Population Mitotic Cells (%) [7]: 41%
- Population Normal (%) [7]: 73%
- Population Pyknosed Nuclei (%) [7]: 44%
- Population Tubulin-Different-Phenotype (%) [7]: 52%
- Total Cell Count [7]: 89
- Population Apoptotic (%) [8]: 100%
- Population Fragmented Nuclei (%) [8]: 79%
- Population Healthy Nuclei (%) [8]: 10%
- Population Hoechst High Intensity Objects (%) [8]: 64%
- Population Membrane Permeable-Phenotype (%) [8]: 69%
- Population Mitochondria Different-Phenotype (%) [8]: 60%
- Population Mitotic Cells (%) [8]: 0%
- Population Normal (%) [8]: 35%
- Population Pyknosed Nuclei (%) [8]: 9%
- Population Tubulin-Different-Phenotype (%) [8]: 60%
- Total Cell Count [8]: 614
- Population Apoptotic (%) [9]: 84%
- Population Fragmented Nuclei (%) [9]: 55%
- Population Healthy Nuclei (%) [9]: 25%
- Population Hoechst High Intensity Objects (%) [9]: 38%
- Population Membrane Permeable-Phenotype (%) [9]: 58%
- Population Mitochondria Different-Phenotype (%) [9]: 11%
- Population Mitotic Cells (%) [9]: 15%
- Population Normal (%) [9]: 61%
- Population Pyknosed Nuclei (%) [9]: 19%
- Population Tubulin-Different-Phenotype (%) [9]: 47%
- Total Cell Count [9]: 111
- Population Apoptotic (%) [10]: 62%
- Population Fragmented Nuclei (%) [10]: 28%
- Population Healthy Nuclei (%) [10]: 59%
- Population Hoechst High Intensity Objects (%) [10]: 27%
- Population Membrane Permeable-Phenotype (%) [10]: 19%
- Population Mitochondria Different-Phenotype (%) [10]: 19%
- Population Mitotic Cells (%) [10]: 37%
- Population Normal (%) [10]: 72%
- Population Pyknosed Nuclei (%) [10]: 11%
- Population Tubulin-Different-Phenotype (%) [10]: 85%
- Total Cell Count [10]: 188
- Population Apoptotic (%) [11]: 66%
- Population Fragmented Nuclei (%) [11]: 57%
- Population Healthy Nuclei (%) [11]: 37%
- Population Hoechst High Intensity Objects (%) [11]: 42%
- Population Membrane Permeable-Phenotype (%) [11]: 50%
- Population Mitochondria Different-Phenotype (%) [11]: 4%
- Population Mitotic Cells (%) [11]: 33%
- Population Normal (%) [11]: 57%
- Population Pyknosed Nuclei (%) [11]: 4%
- Population Tubulin-Different-Phenotype (%) [11]: 58%
- Total Cell Count [11]: 111
- Population Apoptotic (%) [12]: 25%
- Population Fragmented Nuclei (%) [12]: 75%
- Population Healthy Nuclei (%) [12]: 17%
- Population Hoechst High Intensity Objects (%) [12]: 44%
- Population Membrane Permeable-Phenotype (%) [12]: 44%
- Population Mitochondria Different-Phenotype (%) [12]: 33%
- Population Mitotic Cells (%) [12]: 75%
- Population Normal (%) [12]: 55%
- Population Pyknosed Nuclei (%) [12]: 7%
- Population Tubulin-Different-Phenotype (%) [12]: 55%
- Total Cell Count [12]: 94
